According to ChEMBL document CHEMBL3098071, “Synthesis and evaluation of novel azoles as potent antifungal agents” (2014):
In brackets after ≈: the same amount, converted by molar mass.

Assays:
Format in all cases: functional
Trichophyton rubrum = test: Antimicrobial activity against Trichophyton rubrum by broth microdilution method
Cryptococcus neoformans = test: Antimicrobial activity against Cryptococcus neoformans after 72 hrs by broth microdilution method
Method in brief: (§1)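 Broth microdilution in 96-well plates following NCCLS methods. Compounds were dissolved in DMSO, serially diluted in growth medium, inoculated and incubated at 35°C. MIC read at 24 h for Candida albicans and at 72 h for Cryptococcus neoformans. MIC80 is the first well with about 80% less growth than the drug-free well. Values are means of three replicate tests.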

Candida parapsilosis = test: Antimicrobial activity against Candida parapsilosis by broth microdilution method; details: Lodderomyces parapsilosis
Nannizzia gypsea = test: Antimicrobial activity against Microsporum gypseum by broth microdilution method
Candida albicans [1] = test: Antimicrobial activity against Candida albicans SC5314 after 24 hrs by broth microdilution method; details: SC5314, 24 h; method in brief: as §1
Nakaseomyces glabratus [2] = test: Antimicrobial activity against Candida glabrata by broth microdilution method
Aspergillus fumigatus = test: Antimicrobial activity against Aspergillus fumigatus by broth microdilution method
Candida albicans [3] = test: Antimicrobial activity against Candida albicans Y0109 after 24 hrs by broth microdilution method; details: Y0109, 24 h; method in brief: as §1
Candida albicans [4] = test: Ratio of itraconazole MIC80 to compound MIC80 for Candida albicans SC5314
Candida albicans [5] = test: Ratio of voriconazole MIC80 to compound MIC80 for Candida albicans SC5314
Nakaseomyces glabratus [6] = test: Ratio of itraconazole MIC80 to compound MIC80 for Candida glabrata
Nakaseomyces glabratus [7] = test: Ratio of voriconazole MIC80 to compound MIC80 for Candida glabrata
Nakaseomyces glabratus [8] = test: Ratio of ketoconazole MIC80 to compound MIC80 for Candida glabrata
Nakaseomyces glabratus [9] = test: Ratio of fluconazole MIC80 to compound MIC80 for Candida glabrata

Structure (SMILES)	MIC80 (Trichophyton rubrum) [µg/mL]	MIC80 (Cryptococcus neoformans) [µg/mL]	MIC80 (Candida parapsilosis) [µg/mL]	MIC80 (Nannizzia gypsea) [µg/mL]	MIC80 (Candida albicans [1]) [µg/mL]	MIC80 (Nakaseomyces glabratus [2]) [µg/mL]	MIC80 (Aspergillus fumigatus) [µg/mL]	MIC80 (Candida albicans [3]) [µg/mL]	Ratio (Candida albicans [4])	Ratio (Candida albicans [5])	Ratio (Nakaseomyces glabratus [6])	Ratio (Nakaseomyces glabratus [7])	Ratio (Nakaseomyces glabratus [8])	Ratio (Nakaseomyces glabratus [9])
CCC(C)n1ncn(-c2ccc(N3CCN(c4ccc(OCC5COC(Cn6cncn6)(c6ccc(Cl)cc6Cl)O5)cc4)CC3)cc2)c1=O (stereo unspecified) [ITRACONAZOLE]	0.5 (≈ 0.709 µM)	0.125 (≈ 0.177 µM)	0.125 (≈ 0.177 µM)	1 (≈ 1.42 µM)	0.25 (≈ 0.354 µM)	0.125 (≈ 0.177 µM)	1 (≈ 1.42 µM)	0.25 (≈ 0.354 µM)	–	–	–	–	–	–
N#Cc1ccccc1-c1nnc(SCCCN2CCN(CC(O)(Cn3cncn3)c3ccc(F)cc3F)CC2)o1 (stereo unspecified)	0.25 (≈ 0.441 µM)	0.25 (≈ 0.441 µM)	0.25 (≈ 0.441 µM)	1 (≈ 1.76 µM)	0.125 (≈ 0.221 µM)	0.125 (≈ 0.221 µM)	> 64	0.125 (≈ 0.221 µM)	–	–	–	–	–	–
OC(Cn1cncn1)(Cn1cncn1)c1ccc(F)cc1F [FLUCONAZOLE]	> 64	1 (≈ 3.27 µM)	1 (≈ 3.27 µM)	8 (≈ 26.1 µM)	0.5 (≈ 1.63 µM)	1 (≈ 3.27 µM)	8 (≈ 26.1 µM)	0.5 (≈ 1.63 µM)	–	–	–	–	–	–
OC(CN1CCN(CCCSc2nnc(-c3cccc(Cl)c3)o2)CC1)(Cn1cncn1)c1ccc(F)cc1F (stereo unspecified)	0.0625 (≈ 0.108 µM)	0.0625 (≈ 0.108 µM)	0.25 (≈ 0.434 µM)	1 (≈ 1.74 µM)	0.0039 (≈ 0.00677 µM)	0.25 (≈ 0.434 µM)	> 64	0.0039 (≈ 0.00677 µM)	64	16	–	–	–	–
Cc1cccc(-c2nnc(SCCCN3CCN(CC(O)(Cn4cncn4)c4ccc(F)cc4F)CC3)o2)c1 (stereo unspecified)	1 (≈ 1.8 µM)	1 (≈ 1.8 µM)	4 (≈ 7.2 µM)	1 (≈ 1.8 µM)	0.125 (≈ 0.225 µM)	1 (≈ 1.8 µM)	> 64	0.25 (≈ 0.45 µM)	–	–	–	–	–	–
COc1cccc(-c2nnc(SCCCN3CCN(CC(O)(Cn4cncn4)c4ccc(F)cc4F)CC3)o2)c1 (stereo unspecified)	0.0625 (≈ 0.109 µM)	0.25 (≈ 0.437 µM)	0.25 (≈ 0.437 µM)	0.25 (≈ 0.437 µM)	0.25 (≈ 0.437 µM)	0.25 (≈ 0.437 µM)	> 64	0.25 (≈ 0.437 µM)	–	–	–	–	–	–
COc1ccc(-c2nnc(SCCCN3CCN(CC(O)(Cn4cncn4)c4ccc(F)cc4F)CC3)o2)cc1 (stereo unspecified)	0.25 (≈ 0.437 µM)	0.25 (≈ 0.437 µM)	0.25 (≈ 0.437 µM)	0.25 (≈ 0.437 µM)	0.25 (≈ 0.437 µM)	0.25 (≈ 0.437 µM)	> 64	0.25 (≈ 0.437 µM)	–	–	–	–	–	–
C[C@@H](c1ncncc1F)[C@](O)(Cn1cncn1)c1ccc(F)cc1F [VORICONAZOLE]	0.25 (≈ 0.716 µM)	0.0156 (≈ 0.0447 µM)	0.0625 (≈ 0.179 µM)	0.125 (≈ 0.358 µM)	0.0625 (≈ 0.179 µM)	0.0625 (≈ 0.179 µM)	0.0625 (≈ 0.179 µM)	0.0625 (≈ 0.179 µM)	–	–	–	–	–	–
O=[N+]([O-])c1ccccc1-c1nnc(SCCCN2CCN(CC(O)(Cn3cncn3)c3ccc(F)cc3F)CC2)o1 (stereo unspecified)	0.25 (≈ 0.426 µM)	0.125 (≈ 0.213 µM)	0.125 (≈ 0.213 µM)	0.25 (≈ 0.426 µM)	0.125 (≈ 0.213 µM)	0.25 (≈ 0.426 µM)	> 64	0.25 (≈ 0.426 µM)	–	–	–	–	–	–
OC(CN1CCN(CCCSc2nnc(-c3ccc(F)cc3)o2)CC1)(Cn1cncn1)c1ccc(F)cc1F (stereo unspecified)	0.0625 (≈ 0.112 µM)	0.25 (≈ 0.447 µM)	0.25 (≈ 0.447 µM)	4 (≈ 7.15 µM)	0.0156 (≈ 0.0279 µM)	0.25 (≈ 0.447 µM)	> 64	0.25 (≈ 0.447 µM)	–	–	–	–	–	–
Cc1ccc(-c2nnc(SCCCN3CCN(CC(O)(Cn4cncn4)c4ccc(F)cc4F)CC3)o2)cc1 (stereo unspecified)	1 (≈ 1.8 µM)	1 (≈ 1.8 µM)	0.025 (≈ 0.045 µM)	1 (≈ 1.8 µM)	0.25 (≈ 0.45 µM)	0.25 (≈ 0.45 µM)	> 64	0.125 (≈ 0.225 µM)	–	–	–	–	–	–
Cc1ccccc1-c1nnc(SCCCN2CCN(CC(O)(Cn3cncn3)c3ccc(F)cc3F)CC2)o1 (stereo unspecified)	0.25 (≈ 0.45 µM)	0.125 (≈ 0.225 µM)	0.125 (≈ 0.225 µM)	0.25 (≈ 0.45 µM)	0.25 (≈ 0.45 µM)	0.125 (≈ 0.225 µM)	> 64	0.25 (≈ 0.45 µM)	–	–	–	–	–	–
OC(CN1CCN(CCCSc2nnc(-c3ccc(Cl)cc3)o2)CC1)(Cn1cncn1)c1ccc(F)cc1F (stereo unspecified)	0.25 (≈ 0.434 µM)	0.0625 (≈ 0.108 µM)	0.0625 (≈ 0.108 µM)	4 (≈ 6.94 µM)	0.0039 (≈ 0.00677 µM)	0.0625 (≈ 0.108 µM)	> 64	0.0625 (≈ 0.108 µM)	–	16	–	–	–	–
CC(=O)N1CCN(c2ccc(OCC3COC(Cn4ccnc4)(c4ccc(Cl)cc4Cl)O3)cc2)CC1 (stereo unspecified) [KETOCONAZOLE]	8 (≈ 15.1 µM)	4 (≈ 7.53 µM)	8 (≈ 15.1 µM)	2 (≈ 3.76 µM)	4 (≈ 7.53 µM)	8 (≈ 15.1 µM)	2 (≈ 3.76 µM)	8 (≈ 15.1 µM)	–	–	–	–	–	–
OC(CN1CCN(CCCSc2nnc(-c3ccc(Br)cc3)o2)CC1)(Cn1cncn1)c1ccc(F)cc1F (stereo unspecified)	0.25 (≈ 0.403 µM)	0.25 (≈ 0.403 µM)	0.0625 (≈ 0.101 µM)	0.25 (≈ 0.403 µM)	0.0625 (≈ 0.101 µM)	0.0156 (≈ 0.0251 µM)	> 64	0.0625 (≈ 0.101 µM)	–	–	–	–	–	–
OC(CN1CCN(CCCSc2nnc(-c3ccccc3F)o2)CC1)(Cn1cncn1)c1ccc(F)cc1F (stereo unspecified)	0.0625 (≈ 0.112 µM)	0.0625 (≈ 0.112 µM)	0.25 (≈ 0.447 µM)	1 (≈ 1.79 µM)	0.0625 (≈ 0.112 µM)	0.0625 (≈ 0.112 µM)	> 64	0.0156 (≈ 0.0279 µM)	–	–	–	–	–	–
OC(CN1CCN(CCCSc2nnc(-c3cccc(Br)c3)o2)CC1)(Cn1cncn1)c1ccc(F)cc1F (stereo unspecified)	0.25 (≈ 0.403 µM)	0.25 (≈ 0.403 µM)	0.25 (≈ 0.403 µM)	1 (≈ 1.61 µM)	0.0625 (≈ 0.101 µM)	0.0039 (≈ 0.00629 µM)	> 64	0.0625 (≈ 0.101 µM)	–	–	32	16	2051	256
OC(CN1CCN(CCCSc2nnc(-c3ccccc3Br)o2)CC1)(Cn1cncn1)c1ccc(F)cc1F (stereo unspecified)	0.25 (≈ 0.403 µM)	0.0625 (≈ 0.101 µM)	0.0625 (≈ 0.101 µM)	0.25 (≈ 0.403 µM)	0.0156 (≈ 0.0251 µM)	0.0625 (≈ 0.101 µM)	> 64	0.0625 (≈ 0.101 µM)	–	–	–	–	–	–
OC(CN1CCN(CCCSc2nnc(-c3ccccc3Cl)o2)CC1)(Cn1cncn1)c1ccc(F)cc1F (stereo unspecified)	0.25 (≈ 0.434 µM)	0.25 (≈ 0.434 µM)	0.25 (≈ 0.434 µM)	4 (≈ 6.94 µM)	0.0039 (≈ 0.00677 µM)	0.25 (≈ 0.434 µM)	> 64	0.0039 (≈ 0.00677 µM)	64	16	–	–	–	–
N#Cc1cccc(-c2nnc(SCCCN3CCN(CC(O)(Cn4cncn4)c4ccc(F)cc4F)CC3)o2)c1 (stereo unspecified)	0.25 (≈ 0.441 µM)	0.25 (≈ 0.441 µM)	0.25 (≈ 0.441 µM)	1 (≈ 1.76 µM)	0.125 (≈ 0.221 µM)	0.25 (≈ 0.441 µM)	> 64	0.125 (≈ 0.221 µM)	–	–	–	–	–	–
OC(CN1CCN(CCCSc2nnc(-c3cccc(F)c3)o2)CC1)(Cn1cncn1)c1ccc(F)cc1F (stereo unspecified)	0.0625 (≈ 0.112 µM)	0.0625 (≈ 0.112 µM)	0.25 (≈ 0.447 µM)	1 (≈ 1.79 µM)	0.0039 (≈ 0.00697 µM)	0.0625 (≈ 0.112 µM)	> 64	0.0625 (≈ 0.112 µM)	64	16	–	–	–	–
O=[N+]([O-])c1ccc(-c2nnc(SCCCN3CCN(CC(O)(Cn4cncn4)c4ccc(F)cc4F)CC3)o2)cc1 (stereo unspecified)	1 (≈ 1.7 µM)	0.25 (≈ 0.426 µM)	0.125 (≈ 0.213 µM)	1 (≈ 1.7 µM)	0.25 (≈ 0.426 µM)	0.125 (≈ 0.213 µM)	> 64	0.125 (≈ 0.213 µM)	–	–	–	–	–	–
COc1ccccc1-c1nnc(SCCCN2CCN(CC(O)(Cn3cncn3)c3ccc(F)cc3F)CC2)o1 (stereo unspecified)	0.25 (≈ 0.437 µM)	4 (≈ 7 µM)	16 (≈ 28 µM)	16 (≈ 28 µM)	0.25 (≈ 0.437 µM)	1 (≈ 1.75 µM)	> 64	0.125 (≈ 0.219 µM)	–	–	–	–	–	–
OC(CN1CCN(CCCSc2nnc(-c3ccccc3)o2)CC1)(Cn1cncn1)c1ccc(F)cc1F (stereo unspecified)	0.25 (≈ 0.462 µM)	0.0625 (≈ 0.115 µM)	0.0625 (≈ 0.115 µM)	1 (≈ 1.85 µM)	0.0156 (≈ 0.0288 µM)	0.0625 (≈ 0.115 µM)	> 64	0.0156 (≈ 0.0288 µM)	–	–	–	–	–	–
OC(CN1CCNCC1)(Cn1cncn1)c1ccc(F)cc1F (stereo unspecified)	1 (≈ 3.09 µM)	4 (≈ 12.4 µM)	2 (≈ 6.19 µM)	16 (≈ 49.5 µM)	0.5 (≈ 1.55 µM)	0.25 (≈ 0.773 µM)	> 64	1 (≈ 3.09 µM)	–	–	–	–	–	–
